The text below walks through data of ChEMBL document CHEMBL1122696, “Synthesis and antiviral/antitumor activities of certain pyrazolo[3,4-d]pyrimidine-4(5H)-selone nucleosides and related compounds” (J Med Chem, 1984).

For series [1], the system named is Human respirovirus 3. Kind of series: In vitro antiviral activity against parainfluenza type (para 3) virus. Type of series: functional. The conditions noted are these: read-out: ED50 (the source's name).
The test system of series [2] is L1210. In words: In vitro antitumor activity against L1210 leukemia cells; b = Inactive at 10e-4 M. The format is functional, cell-based. The conditions noted are these: Mus musculus. The gist of the method: (§1)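 L1210 and P388 cells kept in RPMI-1640 with 10% heat-inactivated fetal calf serum. Seeded in tubes at 5×10^4 cells/mL and grown 48 h at 37 °C with compound at 4-5 log doses. Growth counted by Coulter counter and expressed as % of untreated control tubes. ID50 is the dose giving 50% growth inhibition.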

The subject of series [3] is P388. Kind of series: In vitro antitumor activity against P388 leukemia cells; b = Inactive at 10e-4 M. Type of series: functional, cell-based. The conditions noted are these: Mus musculus. The method in brief: as §1
Series [4] can be described thus: Toxic level of the compound; None. The format is ADME.
The test system of series [5] is Measles morbillivirus. In words: In vitro antiviral activity against measles virus. The conditions noted are these: read-out: ED50 (the source's name). Type of series: functional.
Series [6] relates to Human alphaherpesvirus 2. In words: In vitro antiviral activity against Herpes simplex type 2 virus. The format is functional. To be noted: read-out: ED50 (the source's name).
Series [7] deals with L1210. Kind of series: In vitro antitumor activity against L1210 leukemia cells. The format is functional. The conditions noted are these: Mus musculus, read-out: ID50 (the source's name). The gist of the method: (§2)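 L1210 or P388 cells kept in RPMI-1640 with 10% heat-inactivated fetal calf serum, seeded at 5×10^4 cells/mL in tubes. Grown with compound at 4-5 log doses for 48 h at 37 °C. Growth read by Coulter cell count as % of untreated control tubes. ID50 = dose giving 50% growth inhibition.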

Series [8] deals with P388. In words: In vitro antitumor activity against P388 leukemia cells. To be noted: Mus musculus, read-out: ID50 (the source's name). Type of series: functional. The method in brief:
as §2

The subject of series [9] is Vaccinia virus. Kind of series: In vitro antiviral activity against Vaccinia virus. Type of series: functional. To be noted: Orthopoxvirus vaccinia; read-out: ED50 (the source's name).
The nature of series [10]: Toxic level of the compound. Type of series: ADME. The gist of the method: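 HeLa and Vero cells grown overnight to near confluency, then exposed to compound at 100 or 1000 μg/mL for 24-72 h in quadruplicate wells. Cells trypsinized, serially diluted and replated, then grown 3-5 days drug-free. Crystal violet-stained colonies counted. Survival expressed as relative plating efficiency versus untreated controls.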

Activity calls are given as the source filed them. The rule behind the calls is not given here.

On to `OC[C@H]1OC(n2ncc3c(S)ncnc32)[C@H](O)[C@@H]1O` (stereo partly drawn), for which the EC50 in series [1] was > 5000 µM; in [5], 12 µM; in series [6] it was 160 µM. The ID50 entry in [2] and in [3] was “Inactive at 10^-4M” in each case. Moreover, in [4], the Toxic level entry was “Not Active”.

`OC[C@H]1OC(n2nc(Br)c3c([SeH])ncnc32)[C@H](O)[C@@H]1O` (stereo partly drawn): the figures for the IC50 in series [7] and in series [8] were 2.7 µM and 2.3 µM, respectively. In addition, the EC50 in series [1] is > 5000 µM; in series [9], 5 µM; in [5], 1.3 µM; in series [6], 9 µM. In series [10], this molecule returned a Toxic level of 50 µM.

With `Cc1nc([SeH])c2cnn(C3O[C@H](CO)[C@@H](O)[C@H]3O)c2n1` (stereo partly drawn), the IC50 in [7] and in series [8] was 3.1 µM throughout. Besides, the EC50 in series [1] came out at 13 µM; in series [9] it was 16 µM; in [5] it was 1.3 µM; in series [6], 5 µM. In [10], this molecule registered a Toxic level of 500 µM.

For `Cc1nc(S)c2cnn(C3O[C@H](CO)[C@@H](O)[C@H]3O)c2n1` (stereo partly drawn), the EC50 is > 5000 µM in series [1], 1200 µM in series [9], 0.0014 µM in [5] and 320 µM in series [6]. Moreover, the ID50 result in series [2] and in [3] was “Inactive at 10^-4M” each time. In [10], this molecule yielded a Toxic level of 5000 µM.

As for `Cc1nc(N)c2cnn(C3O[C@H](CO)[C@@H](O)[C@H]3O)c2n1` (stereo partly drawn), the EC50 in series [1] is > 5000 µM; in [9] it was 5000 µM; in series [5], 12 µM; in series [6] it was 35 µM. In addition, the ID50 result in series [2] and in series [3] was “Inactive at 10^-4M” each time. In addition, the Toxic level entry in [4] is listed as “Not Active”.

Turning to `OC[C@H]1OC(n2ncc3c([SeH])ncnc32)[C@H](O)[C@@H]1O` (stereo partly drawn), the IC50 in series [7] worked out at 2.5 µM; in series [8] it was 2.7 µM. Also, the EC50 in series [1] was > 5000 µM; in series [9] it was 9.6 µM; in series [5], 1.2 µM; in series [6], 5 µM. Besides, in series [10], the Toxic level turned out to be 160 µM.

`Cc1nc2c(cnn2C2O[C@H](CO)[C@@H](O)[C@H]2O)c(=O)[nH]1` (stereo partly drawn): the EC50 in series [1] was > 5000 µM; in series [9] it was 1600 µM; in series [5], 12 µM; in series [6] it was 50 µM. Also, the ID50 result in series [2] and in series [3] was “Inactive at 10^-4M” each time. In [10], this molecule registered a Toxic level of 5000 µM.
